From ChEMBL document CHEMBL1145571, “Carboxylic acid isosteres improve the activity of ring-fused 2-pyridones that inhibit pilus biogenesis in E. coli” (Bioorg Med Chem Lett, 2008)

What was measured:
[1] = tested on: Escherichia coli; assay: Inhibition of P pilus biogenesis in Escherichia coli HB101/pPAP5 assessed as agglutination of erythrocytes at 1.8 mM; format: functional
Summary of the method: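 E. coli HB101/pPAP5 grown 24 h at 37 °C on TSA containing 1.8 mM compound, 2.5% DMSO and 100 μg/ml ampicillin. Cells scraped off, suspended in PBS pH 7.4 to OD600 = 1.0. 1 ml pelleted at 2000g for 5 min, resuspended in 80 μl PBS, then serially diluted in PBS for hemagglutination read-out.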

[2] = tested on: Escherichia coli; assay: Inhibition of pili-dependent biofilm formation of Escherichia coli HB101/pPAP5 at 400 uM; format: functional; parameters: scale not given: the % may be the effect or the level left
[3] = biological target: Chaperone protein PapD (Escherichia coli) (UniProt P15319); assay: Binding affinity to Escherichia coli PapD relative to control; parameters: concentration or dose not given beside the values
Chain of Chaperone protein PapD (Escherichia coli) (P15319 whole entry, looked up): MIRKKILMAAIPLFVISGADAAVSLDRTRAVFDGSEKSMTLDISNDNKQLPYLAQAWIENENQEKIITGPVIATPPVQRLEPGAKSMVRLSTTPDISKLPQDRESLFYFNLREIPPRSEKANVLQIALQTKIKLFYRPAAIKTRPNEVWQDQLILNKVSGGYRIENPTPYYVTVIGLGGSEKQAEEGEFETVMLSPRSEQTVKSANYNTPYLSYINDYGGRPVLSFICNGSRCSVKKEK

[4] = tested on: Escherichia coli; assay: Inhibition of pili-dependent biofilm formation of Escherichia coli HB101/pPAP5; format: functional, organism-based

SMILES | Activity [3] [%] | IC50 [4] [µM] | Activity [1] | Activity [2] [%]
O=c1cc(Cc2cccc3ccccc23)c(-c2ccccc2)c2n1[C@H](c1nnn[nH]1)CS2 | – | – | 2 | –
NC(=O)[C@@H]1CSc2c(-c3ccccc3)c(Cc3cccc4ccccc34)cc(=O)n21 | – | – | 64 | –
CS(=O)(=O)NC(=O)[C@@H]1CSc2c(-c3ccccc3)c(Cc3cccc4ccccc34)cc(=O)n21 | – | – | 4 | –
C[C@@H](C(=O)O)n1cc(-c2ccccc2)c(Cc2cccc3ccccc23)cc1=O | – | – | 32 | –
O=C(NO)[C@@H]1CSc2c(-c3ccccc3)c(Cc3cccc4ccccc34)cc(=O)n21 | – | – | 128 | –
O=C(NS(=O)(=O)c1ccccc1)[C@@H]1CSc2c(-c3ccccc3)c(Cc3cccc4ccccc34)cc(=O)n21 | – | – | 4 | –

Now from value to molecule, other results behind:

Activity [3] [%] | IC50 [4] [µM] | SMILES | Activity [1] | Activity [2] [%]
71 | – | O=C([O-])[C@@H]1CSc2c(C3CC3)c(Cc3cccc4ccccc34)cc(=O)n21.[Li+] | 8 | 45
40 | – | NC(=O)[C@@H]1CSc2c(C3CC3)c(Cc3cccc4ccccc34)cc(=O)n21 | 64 | –
62 | 30 | CS(=O)(=O)NC(=O)[C@@H]1CSc2c(C3CC3)c(Cc3cccc4ccccc34)cc(=O)n21 | 2 | –
52 | – | O=C(NO)[C@@H]1CSc2c(C3CC3)c(Cc3cccc4ccccc34)cc(=O)n21 | 64 | –
67 | 65 | O=c1cc(Cc2cccc3ccccc23)c(C2CC2)c2n1[C@H](c1nnn[nH]1)CS2 | 4 | –
100 | – | O=C(NS(=O)(=O)c1ccccc1)[C@@H]1CSc2c(C3CC3)c(Cc3cccc4ccccc34)cc(=O)n21 | 4 | –
33 | – | C[C@@H](C(=O)[O-])n1cc(C2CC2)c(Cc2cccc3ccccc23)cc1=O.[Li+] | 32 | –
